# Screens: PubChem BioAssay, Broad Institute
# Only some compounds are listed: those with a hit (about 4% of all), similar ones and a draw of the others.
# SIRT5 block: sirtuin-5 (human) deacylase inhibition; Q9NXA8; AID 652115; inhibition, % at 15 µM; Purified SirT5, succinyl-peptide AMC, trypsin-coupled fluorescence; 330,000 tested, 1.1% active; in the data active means inhibition above about 15%
# Target sequence (Q9NXA8 whole entry, looked up): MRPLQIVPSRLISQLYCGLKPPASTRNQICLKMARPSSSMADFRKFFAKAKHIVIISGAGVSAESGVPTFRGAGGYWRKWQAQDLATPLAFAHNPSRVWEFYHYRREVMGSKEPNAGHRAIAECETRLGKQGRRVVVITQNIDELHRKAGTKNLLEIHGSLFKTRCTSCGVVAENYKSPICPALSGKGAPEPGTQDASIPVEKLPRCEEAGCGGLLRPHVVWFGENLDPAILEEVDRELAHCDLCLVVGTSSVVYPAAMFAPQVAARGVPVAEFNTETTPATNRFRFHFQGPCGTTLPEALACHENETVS
# rRNA inh HTS: inhibitors of bacterial rRNA selective over humanized ribosomes; E. coli WT GFP vs humanized-ribosome RFP mutants, fluorescence, 24 h; stronger effect = lower value; DMSO median 0, no signal -100; GFP signal change (wild-type ribosome), % (test concentration not listed); 350,000 tested, 1.6% active; AID 720706;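 active means significant combined selectivity score with lowered wild-type GFP, culture density cut under 30%, mutant RFP and density less affected; inactive means any of these conditions unmet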
# E-sel inducer: induces E-selectin expression in human endothelial cells. HUVEC E-selectin immunofluorescence imaging; normalized: neutral wells 0, TNF-alpha wells 100. 260,000 tested, 0.37% active. activation, % at 7.58 µM;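 active means mean E-selectin-positive cell signal at least 10% of the positive control, reached in at least 60% of replicates, without over 20% cell loss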
#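 Read-out basis: % PE-positive cells; Test system: HUVEC primary endothelial cells; Technique: immunofluorescence imaging; Dosing: single-point compound dose.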
# FGF22 binding: binders of recombinant human FGF22 by thermal shift. Q9HCT0. SYPRO orange fluorescence; percent of sucrose octasulfate shift, DMSO zero. activity (Tm shift, normalised), % at 9.99 µM. 340,000 tested, 1.5% active;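 active means mean Tm shift, scaled 0 neutral to 100 positive control, at about 1.3% or above, every replicate too, limit read from the data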
# Target sequence (Q9HCT0 whole entry, looked up): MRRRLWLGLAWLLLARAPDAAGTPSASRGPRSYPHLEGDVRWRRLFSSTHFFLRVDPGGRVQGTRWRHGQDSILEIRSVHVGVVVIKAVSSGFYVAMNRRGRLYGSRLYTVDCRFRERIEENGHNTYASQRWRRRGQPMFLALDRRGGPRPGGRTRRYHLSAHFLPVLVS
# FN deposit inh: fibronectin deposition inhibition | AH1F fibroblasts, Alexa488-fibronectin deposition fluorescence, overnight | inhibition, % at 12.6 µM | 350,000 tested, 0.086% active;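 active means mean inhibition across replicates of 30% or more, regardless of how many single replicates reach that level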
#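 Assay system: AH1F fibroblasts assembling fluorescent fibronectin matrix; Amount: 10000 AH1F cells per well; Buffer or medium: DMEM, 2% serum; Probe or stimulus: Alexa488-fibronectin, 24 nM final in well; Doses: single compound dose, delivered by pin transfer; Incubation: 1 h adhesion, overnight exposure; Measured by: fluorescence 485/525 nm; Read-out: fibronectin deposition inhibition.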
# Statin myotox sup: protects C2C12 myotubes from simvastatin toxicity; ATP luminescence, 48 h; scaled: DMSO 0, geranylgeraniol control 100; rescue of ATP level, % at 7.49 µM; 330,000 tested, 0.78% active; AID 602340;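 active means mean ATP rescue above about 67%, or every replicate alone reaching that limit, limit read from the data, passing the limit was not always enough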;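 further: myotubes were challenged with 10 µM simvastatin during compound exposure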
# A number is an active result; . = inactive; / = no result given; + = active, no number; ! = not confirmed by another sample.
SMILES,SIRT5 block,rRNA inh HTS,E-sel inducer,FGF22 binding,FN deposit inh,Statin myotox sup
CC(C)(C)NC(=O)CSc1nnc(-c2ccccn2)n1-c1ccccc1,/,.,/,.,.,.
COc1ccc(/C=C/C(=O)OCC(=O)NCC2CCCO2)cc1 (centres undefined),.,.,/,44.0,.,/
CO[C@H]1CN(C)C(=O)c2cc(NC(=O)NC3CCCCC3)ccc2OC[C@H](C)N(CCc2ccccc2)C[C@@H]1C,24.8,.,.,.,.,.
COc1cccc(CC2(CO)CCCN(Cc3ccccc3Cl)C2)c1 (centres undefined),.,.,/,.,.,.
Cc1c(C(=O)O)cccc1-n1c(C)cc(/C=C(/C#N)C(=O)NCc2ccccc2)c1C,.,.,83,/,.,/
COc1ccc(-c2cnc3c(c2)C(=O)N([C@@H](C)CO)C[C@H](C)[C@@H](CN(C)Cc2ccc(C(=O)O)cc2)O3)cc1,21.0,.,.,.,/,.
O=C(Nc1ccccc1)/C(=C/c1ccc(O)cc1)NC(=O)c1ccco1,30.0,.,/,.,.,.
COCC(=O)N1[C@H](CO)[C@@H](c2ccc(-c3cccc(OC)c3)cc2)C12CN(C(C)=O)C2,.,.,.,.,/,/
Cc1[nH]c2ccccc2c1CN1CCC(Cc2ccccc2)CC1,.,-42.3,.,.,.,.
CCn1cc(C(=O)Nc2ccc(NC(=O)c3ccco3)cc2)c(=O)c2ccc(C)nc21,.,.,/,.,.,/
CN(C)c1ccc2c(c1)[C@H]1C[C@H](CC(=O)NCc3ccccc3F)O[C@H](CO)[C@H]1O2,/,.,.,/,/,.
Cc1c(O)ccc2c(CN(C)Cc3ccccc3)cc(=O)oc12,.,-25,.,.,.,.
CC(C)C(=O)Nc1ccc2c(c1)C(=O)N(C)[C@@H]1CC[C@H](CC(=O)NCc3cccc(F)c3)O[C@@H]1CO2,/,.,.,.,.,.
CC(=O)Nc1cccc2c1Cc1cc([N+](=O)[O-])ccc1-2,.,-19,.,.,.,/
Cc1ccccc1-c1cccc([C@@H]2C[C@H]3[C@H](CON3C)CN2Cc2ccccc2)c1,.,.,/,.,+,.
COC(=O)C(NC(=O)c1ccccc1)=C(C)C,/,/,/,/,/,93.6
O=C(c1ccccn1)N1C[C@H]2[C@@H](c3ccccc31)[C@H](CO)N2C(=O)Cc1ccccc1,.,.,.,.,/,.
O=C(CNc1ccc(Br)cc1)c1ccc(O)cc1,17.4,-45.0,/,.,.,/
CC(=O)Oc1ccc2oc(=O)c3c(c2c1)CCCN3C(=O)CN1CCOCC1,.,.,/,42.9,.,/
O=C(COC(=O)Cc1ccc(Cl)cc1)Nc1ccccc1F,/,.,.,.,.,/
Cc1n[nH]c(C)c1N=Nc1ccc(Br)cc1,.,-36,/,.,.,.
Cc1ccc(S(=O)(=O)NC(=O)Nc2c(C)n(C)n(-c3ccccc3)c2=O)cc1,.,.,/,.,/,.
Cc1ccccc1CC1(CO)CCCN(Cc2ccc(C#CC(C)(C)O)cc2)C1 (centres undefined),.,/,/,43.4,.,/
COC(=O)COc1ccc(Cl)cc1C1Nc2ccccc2C(=O)N1c1ccc(OC)cc1 (centres undefined),.,-25,/,.,/,.
CCN(CC)C(=O)[C@H]1CC(CC(=O)NCCc2ccccn2)C(=O)N2CCc3c([nH]c4ccccc34)[C@]12C (some centres undefined),/,.,.,43.0,.,.
SMILES,SIRT5 block,rRNA inh HTS,E-sel inducer,FGF22 binding,FN deposit inh,Statin myotox sup
C=CCNC(=O)[C@@H]1[C@H]2C(=O)O[C@H](c3ccccc3)[C@H](c3ccccc3)N2[C@H](c2ccc(OCCO)cc2)[C@@]12C(=O)Nc1ccc(C#CCCO)cc12,.,/,/,.,/,/
CCCCCCCCCCCCCCCC[N+](C)(C)Cc1ccc(F)cc1,.,.,/,.,.,/
O=C(C[C@@H]1C[C@H]2c3cc(NS(=O)(=O)c4ccc(F)cc4)ccc3O[C@H]2[C@@H](CO)O1)NCc1ccc(-c2ccccc2)cc1,16,.,.,/,.,.
COc1ccc(CN(C)C[C@H]2Oc3c(NS(=O)(=O)c4ccccc4)cccc3C(=O)N([C@H](C)CO)C[C@H]2C)cc1,.,.,.,.,/,.
Cc1cccc(-n2ncc3c(NCc4ccccc4)ncnc32)c1,.,.,.,.,.,.
C[C@H](CO)N1C[C@H](C)[C@H](CN(C)S(=O)(=O)c2ccc(Cl)cc2)OCc2ccccc2-c2c(n(C)c3ccccc23)C1=O,21.7!,.,.,.,.,.
O=C(C[C@H]1CC[C@@H]2[C@H](COC[C@@H](O)CN2C(=O)Nc2cccc(Cl)c2)O1)NCC1CCCCC1,.,.,.,.,.,.
COc1ccccc1CNC(=O)C[C@H]1CC[C@H]2[C@@H](COC[C@H](O)CN2C(=O)Nc2ccccc2)O1,.,.,.,.,.,.
C[C@@H]1CN([C@@H](C)CO)C(=O)c2cc(NC(=O)Nc3ccc(C(F)(F)F)cc3)ccc2O[C@@H](C)CCCCO[C@@H]1CN(C)Cc1ccc(C(=O)O)cc1,.,.,.,.,/,/
CO[C@@H]1CN(C)C(=O)c2ccc(NC(C)=O)cc2OC[C@H](C)N(C(=O)Cc2ccccn2)C[C@@H]1C,.,.,.,.,.,.
N=c1c2c(-c3ccccc3)c(-c3ccccc3)n(Cc3ccco3)c2ncn1CCCO,.,-52.2,.,.,.,/
O=C1c2ccccc2C(=O)c2c1ccc1c(=O)n(C3CCCCC3)[nH]c21,19,.,.,/,.,.
C[C@H](CO)N1C[C@H](C)[C@@H](CN(C)C(=O)Nc2cccc3ccccc23)Oc2ccc(NS(C)(=O)=O)cc2CC1=O,.,.,/,.,/,/
Cc1cc(C(=O)Nc2cccc3c2O[C@@H](CN(C)S(=O)(=O)c2ccc(Cl)cc2)[C@@H](C)CN([C@@H](C)CO)C3=O)n(C)n1,.,.,.,.,/,.
C[C@@H]1CCCCO[C@@H](CN(C)C(=O)Nc2ccc3c(c2)OCO3)[C@H](C)CN([C@@H](C)CO)C(=O)c2cc(NC(=O)Cc3ccccc3)ccc2O1,/,.,.,.,/,/
COc1cccc(-c2ccc([C@@H]3[C@@H](CO)N4CCCCN(CC5CCOCC5)C[C@@H]34)cc2)c1,.,/,/,.,/,/
CC1CCN(c2ccc(NC(=O)c3ccc([N+](=O)[O-])o3)cc2)CC1,.,.,.,.,.,83.4
CCc1ccc(/C=N/NC(=O)c2cc(-c3cccc([N+](=O)[O-])c3)n[nH]2)cc1,.,-19,/,.,.,/
Nc1ncnc2nc(SCC(=O)N3CCN(c4ccccc4)CC3)[nH]c12,/,/,/,/,/,.
COC(=O)c1c(NC(=O)CC2SC(N)=NC2=O)sc(C)c1C (centres undefined),.,/,/,44,.,/
COc1ccc(C(=O)NC(=S)NNC(=O)c2ccccc2C)cc1,.,-41,/,.,.,.
CC(C)NC(=O)N(C)C[C@@H]1Oc2c(NC(=O)c3ccc(-c4nccs4)cc3)cccc2C(=O)N([C@H](C)CO)C[C@@H]1C,.,.,.,.,/,/
COc1ccc(NC(=O)c2sccc2-n2cccc2)cc1,.,-31,.,.,.,.
O=C(COC(=O)Cc1ccc(Cl)cc1Cl)NCCC1=CCCCC1,.,.,.,.,.,.
